The values that follow come from article PMC10206482 (RSC Advances, 2023).

Usually IC50 stands for the concentration at which inhibition is half-maximal.

In brackets after ≈: the same amount, converted by molar mass.

One data set relates to tubulin. The data set can be described thus: Tubulin polymerization assay. Format: biochemical. The note with it: for Inhibition (%) of tubulin polymerisation: in vitro tubulin inhibition assay; for IC50: read-out: IC50 tubulin polymerisation; for IC50 / IC50 tubulin polymerisation: as printed in Table 2 and results text. In outline:
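Turbidimetric tubulin polymerization, using tubulin at 4 mg ml⁻¹. Test compound came from a 2 mM DMSO stock, diluted with water to final 0.1, 1, 10 and 100 μM. Polymerization was started by moving the reaction from 4 °C to a pre-warmed 37 °C plate. Absorbance at 340 nm was followed kinetically at 37 °C (0.5 cm pathlength). CA-4 served as reference.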

Data set [1] relates to Michigan Cancer Foundation-7 breast cancer (MCF-7). The data set can be described thus: MTT antiproliferative assay, MCF-7. Format: cell-based. The note with it: Homo sapiens, MCF7, read-out: Michigan cancer foundation-7 breast cancer (MCF-7) IC50. In outline:
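Human MCF-7 breast cancer cells were exposed to the test compound at 0.1, 1, 10 and 100 μM, with Taxol as positive reference. Viability was read by MTT and plotted as % cell viability against concentration (μM). IC50 is the concentration giving 50% growth inhibition relative to untreated control cells, taken from the dose–response curve.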
In general terms: Tetrazolium dyes change colour on reduction, which living cells bring about.

A further data set has as its system human hepatoma (Huh-7). The data set can be described thus: MTT antiproliferative assay, Huh-7. The class given is cell-based. To be noted: Huh-7, read-out: Human hepatoma (Huh-7) IC50. In outline:
(§1)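 Colorimetric MTT viability readout, run in parallel on human Huh-7 hepatoma, A549 lung adenocarcinoma and MCF-7 breast cancer cells, and on MDCK canine kidney cells as the non-cancerous model. Test compound at four concentrations (0.1, 1, 10, 100 μM), with Taxol as the positive reference. % viability was plotted against concentration, and IC50 was derived as 50% growth inhibition relative to untreated control.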

For data set [2], the system named is lung cell cancer adenocarcinoma (A549). The data set can be described thus: MTT antiproliferative assay, A549. Format: cell-based. To be noted: Homo sapiens, A549, read-out: Lung cell cancer adenocarcinoma (A549) IC50. In outline: as §1
In another data set the test system is mammary tumors. The data set can be described thus: In vivo DMBA-induced breast cancer model: tumor size and histopathology. The note with it: after treatment, 2 mg per kg per week. Also on record: species or system Wistar rats.
Data set [3] in a line: Body weight of tumor-bearing rats during treatment. The class given is in vivo, Wistar rats. The note with it: 2 mg per kg per week, day 0 to day 42.
Another data set relates to (A549) cells. The data set can be described thus: Morphological assessment of A549 cells. The class given is cell-based, human. The note with it: 100 μM, 48 h, compared to untreated control. In outline:
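Living cells were examined by inverted light microscopy for morphology changes, after exposure to test compound. Comparators were an untreated control and a Taxol-treated positive control.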

With `COc1cc(/C=C2\CN(C(C)=O)CC3=C2OC(N)=C(C#N)C3c2ccc(O)c(OC)c2)ccc1O` (stereo not shown) [3a, (E)-6-Acetyl-2-amino-3-cyano-8-(4-hydroxy-3-methoxybenzylidene)-4-(4-hydroxy-3-methoxyphenyl)-5,6,7,8-tetrahydro-4H-pyrano[3,2-c]pyridine], the “Inhibition (%) of tubulin polymerisation” value in the data set with tubulin is given as 79%. For the same compound, the IC50 with tubulin was 15.6 µM; in data set [1] it was 8.87 µM; with human hepatoma (Huh-7), 3.88 µM; in data set [2], 31.6 µM.
Regarding `CCOc1cc(/C=C2\CN(C(C)=O)CC3=C2OC(N)=C(C#N)C3c2ccc(O)c(OCC)c2)ccc1O` (stereo not shown) [3b, (E)-6-Acetyl-2-amino-3-cyano-4-(3-ethoxy-4-hydroxy-phenyl)-8-(3-ethoxy-4-hydroxy-benzylidene)-5,6,7,8-tetrahydro-4H-pyrano[3,2-c]pyridine], in the data set with mammary tumors, the “Histopathology of mammary gland (H&E): inflammatory cells infiltrates” value is recorded as “intensity of inflammatory cells infiltrates decreased”. The IC50 tubulin polymerisation in the data set with tubulin was found to be 4.03 µg/mL (≈ 8 µM). In the data set with tubulin, the “Inhibition (%) of tubulin polymerisation” value stood at 81%. Further, the IC50 with tubulin was 4.03 µM; in data set [1], 6.13 µM; with human hepatoma (Huh-7), 6.54 µM; in data set [2], 15.5 µM. Moreover, the “Effect on rats' body weights” value in data set [3] is “did not have a significant effect”. Moreover, the “Morphological assessment of cells” value in the data set with (A549) cells is on record as “apparent cell toxicity”.
Consider `CC(=O)N1CC2=C(OC(N)=C(C#N)C2c2ccc(Cl)cc2)/C(=C/c2ccc(Cl)cc2)C1` (stereo not shown) [3c, (E)-6-Acetyl-2-amino-3-cyano-8-(4-chlorobenzylidene)-4-(4-chlorophenyl)-5,6,7,8-tetrahydro-4H-pyrano[3,2-c]pyridine], for which the IC50 in data set [1] turned out to be 6.38 µM; with human hepatoma (Huh-7), 17.7 µM; in data set [2], 61.2 µM.
As for `CC(=O)N1CC2=C(OC(N)=C(C#N)C2/C=C/c2ccccc2)/C(=C/C=C/c2ccccc2)C1` (stereo not shown) [3d, (E)-6-Acetyl-2-amino-3-cyano-8-((E)-3-phenylallylidene)-4-((E)-styryl)-5,6,7,8-tetrahydro-4H-pyrano[3,2-c]pyridine], the IC50 with human hepatoma (Huh-7) is 20.7 µM.
Take `COc1cc(/C=C2\CN(C(C)=O)CC3=C2NC(=S)NC3c2ccc(O)c(OC)c2)ccc1O` (stereo not shown) [4a, (E)-6-Acetyl-8-(4-hydroxy-3-methoxybenzylidene)-4-(4-hydroxy-3-methoxyphenyl)-1,3,4,5,7,8-hexahydro-2H-pyrido[4,3-d]pyrimidin-2-thione]: the IC50 was found to be 8.01 µM in data set [1], 2.48 µM in the data set on human hepatoma (Huh-7) and 46.9 µM in data set [2].
The matching figures for `CCOc1cc(/C=C2\CN(C(C)=O)CC3=C2NC(=S)NC3c2ccc(O)c(OCC)c2)ccc1O` (stereo not shown) [4b, (E)-6-Acetyl-8-(3-ethoxy-4-hydroxybenzylidene)-4-(3-ethoxy-4-hydroxyphenyl)-1,3,4,5,7,8-hexahydro-2H-pyrido[4,3-d]pyrimidin-2-thione]: 16 µM, 7.27 µM and 42.3 µM.
Consider `COc1cc(/C=C2\CN(C(C)=O)CC3C2=NN(c2ccccc2)C3c2ccc(O)c(OC)c2)ccc1O` (stereo not shown) [5a, (E)-5-Acetyl-7-(4-hydroxy-3-methoxybenzylidene)-3-(4-hydroxy-3-methoxyphenyl)-2-phenyl-2,3,3a,4,6,7-hexahydro-5H-pyrazolo[4,3-c]pyridine], for which the “Inhibition (%) of tubulin polymerisation” value in the data set on tubulin is listed as 76%. The IC50 in the data set with tubulin is 6.06 µM; in data set [1], 5.27 µM; in the data set with human hepatoma (Huh-7), 5.47 µM; in data set [2], 20.3 µM.
The matching figures for `CCOc1cc(/C=C2\CN(C(C)=O)CC3C2=NN(c2ccccc2)C3c2ccc(O)c(OCC)c2)ccc1O` (stereo not shown) [5b, (E)-5-Acetyl-7-(3-ethoxy-4-hydroxybenzylidene)-3-(3-ethoxy-4-hydroxyphenyl)-2-phenyl-2,3,3a,4,6,7-hexahydro-5H-pyrazolo[4,3-c]pyridine]: 70%, 12.6 µM, 9.04 µM, 2.23 µM and 15.2 µM.
Take `COc1ccc(/C=C\c2cc(OC)c(OC)c(OC)c2)cc1O` [CA-4, Combretastatin A-4, reference compound]: in the data set on tubulin, the IC50 tubulin polymerisation turned out to be […], the “Inhibition (%) of tubulin polymerisation” value came out at […] and the IC50 is […].
In the case of `CC(=O)O[C@H]1C(=O)[C@@]2(C)[C@H]([C@H](OC(=O)c3ccccc3)[C@]3(O)C[C@H](OC(=O)[C@H](O)[C@@H](NC(=O)c4ccccc4)c4ccccc4)C(C)=C1C3(C)C)[C@]1(OC(C)=O)CO[C@@H]1C[C@@H]2O` [Taxol, reference compound], in the data set on mammary tumors, the “Histopathology of mammary gland (H&E): inflammatory cells infiltrates” value is given as “intensity of inflammatory cells infiltrates decreased”. Further, the values for the IC50 (in data set [1]; with human hepatoma (Huh-7); in data set [2]) were 12.3 µM, 6.68 µM and 38.1 µM, respectively. In data set [3], the “Effect on rats' body weights” value was “did not have a significant effect”. Also, in the data set on (A549) cells, the “Morphological assessment of cells” value is reported as “apparent cell toxicity”.
